The text below walks through data of ChEMBL document CHEMBL1811853, “Design and evaluation of 3-aminopyrazolopyridinone kinase inhibitors inspired by the natural product indirubin” (Bioorg Med Chem, 2011).

As a reminder, the inhibition is the drop in the measured response relative to a control, in per cent.

The target of experiment [1] is Ribosomal protein S6 kinase alpha-5 (Homo sapiens) (UniProt O75582). Description: Inhibition of MSK1 at 30 uM by microfluidic mobility shift assay. Put shortly:
(§1)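 Single-concentration screen, singlicate, 30 uM final (diluted from 1 mM DMSO solutions), fluorescently tagged peptide substrate appropriate to each kinase, ATP at apparent Km for each protein. Phosphorylated and unphosphorylated peptides separated electrophoretically; conversion is the phosphorylated peak area over the sum of both peaks. No-inhibitor and no-ATP controls; H89 reference on each plate.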

In experiment [2] the target is Mitogen-activated protein kinase 1 (Homo sapiens) (UniProt P28482). The experiment is described as follows: Inhibition of ERK2 at 30 uM by microfluidic mobility shift assay. In a few lines: as §1
Mitogen-activated protein kinase 1 (Homo sapiens), sequence (P28482 whole entry): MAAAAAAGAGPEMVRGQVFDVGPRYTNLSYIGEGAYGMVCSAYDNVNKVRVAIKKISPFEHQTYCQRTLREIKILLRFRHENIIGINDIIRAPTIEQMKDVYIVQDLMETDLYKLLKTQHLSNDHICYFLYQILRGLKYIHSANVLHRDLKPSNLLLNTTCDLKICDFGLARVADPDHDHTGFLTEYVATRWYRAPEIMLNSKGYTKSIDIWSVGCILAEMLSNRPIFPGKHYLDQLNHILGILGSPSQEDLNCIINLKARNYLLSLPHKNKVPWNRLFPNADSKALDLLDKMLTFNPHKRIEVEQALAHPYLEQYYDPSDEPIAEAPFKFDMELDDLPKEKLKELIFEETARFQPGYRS
Experiment [3] has as its target Glycogen synthase kinase-3 beta (Homo sapiens) (UniProt P49841). Description: Inhibition of GSK3B at 30 uM by microfluidic mobility shift assay. In a few lines: as §1
The target of experiment [4] is Tyrosine-protein kinase Lyn (Homo sapiens, UniProt P07948). Description: Inhibition of LYN at 30 uM by microfluidic mobility shift assay. In a few lines:
as §1

Experiment [5] addresses Tyrosine-protein kinase Lck (Homo sapiens, UniProt P06239). The experiment is described as follows: Inhibition of LCK at 30 uM by microfluidic mobility shift assay. In a few lines:
as §1

Experiment [6] has as its target RAC-alpha serine/threonine-protein kinase (Homo sapiens) (UniProt P31749). Description: Inhibition of AKT1 at 30 uM by microfluidic mobility shift assay. Put shortly:
as §1

Experiment [7] deals with T1, Aurora kinase A (Homo sapiens) (UniProt O14965).
T1 sequence (whole entry): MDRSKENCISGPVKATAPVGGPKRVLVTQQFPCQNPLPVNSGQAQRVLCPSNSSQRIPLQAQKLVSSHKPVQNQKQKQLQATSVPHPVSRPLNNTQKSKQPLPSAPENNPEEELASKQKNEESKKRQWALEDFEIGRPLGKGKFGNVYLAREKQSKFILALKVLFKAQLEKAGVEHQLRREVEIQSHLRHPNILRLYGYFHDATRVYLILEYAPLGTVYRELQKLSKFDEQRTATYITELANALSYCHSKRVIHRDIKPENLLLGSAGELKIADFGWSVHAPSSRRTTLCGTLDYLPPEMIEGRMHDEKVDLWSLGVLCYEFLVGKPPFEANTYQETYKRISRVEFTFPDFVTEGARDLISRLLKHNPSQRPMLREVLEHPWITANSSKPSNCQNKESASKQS
Description: Inhibition of AurA at 30 uM by microfluidic mobility shift assay. In a few lines:
as §1

Experiment [8] concerns the target Tyrosine-protein kinase Fyn (Homo sapiens, UniProt P06241). The experiment is described as follows: Inhibition of FYN at 30 uM by microfluidic mobility shift assay. In a few lines:
as §1

Experiment [9] has as its target Mitogen-activated protein kinase 14 (Homo sapiens, UniProt Q16539). The experiment is described as follows: Inhibition of p38alpha at 30 uM by microfluidic mobility shift assay. In a few lines: as §1
Experiment [10] addresses Serine/threonine-protein kinase Chk2 (Homo sapiens, UniProt O96017). The experiment is described as follows: Inhibition of CHK2 at 30 uM by microfluidic mobility shift assay. In a few lines:
as §1

Experiment [11] has as its target Ribosomal protein S6 kinase alpha-1 (Homo sapiens) (UniProt Q15418). Description: Inhibition of RSK1 at 30 uM by microfluidic mobility shift assay. In a few lines:
as §1

The target of experiment [12] is Proto-oncogene tyrosine-protein kinase Src (Homo sapiens, UniProt P12931). Description: Inhibition of SRC at 30 uM by microfluidic mobility shift assay. Put shortly:
as §1

Experiment [13] has as its target RAC-beta serine/threonine-protein kinase (Homo sapiens) (UniProt P31751). Description: Inhibition of AKT2 at 30 uM by microfluidic mobility shift assay. Put shortly:
as §1

The target in experiment [14] is Mitogen-activated protein kinase 3 (Homo sapiens) (UniProt P27361). Description: Inhibition of ERK1 at 30 uM by microfluidic mobility shift assay. Put shortly:
as §1

For experiment [15], the target named is Tyrosine-protein kinase ABL1 (Homo sapiens, UniProt P00519). The experiment is described as follows: Inhibition of ABL at 30 uM by microfluidic mobility shift assay. In a few lines: as §1
Experiment [16] addresses T2, Protein kinase C zeta type (Homo sapiens) (UniProt Q05513).
T2 sequence (whole entry): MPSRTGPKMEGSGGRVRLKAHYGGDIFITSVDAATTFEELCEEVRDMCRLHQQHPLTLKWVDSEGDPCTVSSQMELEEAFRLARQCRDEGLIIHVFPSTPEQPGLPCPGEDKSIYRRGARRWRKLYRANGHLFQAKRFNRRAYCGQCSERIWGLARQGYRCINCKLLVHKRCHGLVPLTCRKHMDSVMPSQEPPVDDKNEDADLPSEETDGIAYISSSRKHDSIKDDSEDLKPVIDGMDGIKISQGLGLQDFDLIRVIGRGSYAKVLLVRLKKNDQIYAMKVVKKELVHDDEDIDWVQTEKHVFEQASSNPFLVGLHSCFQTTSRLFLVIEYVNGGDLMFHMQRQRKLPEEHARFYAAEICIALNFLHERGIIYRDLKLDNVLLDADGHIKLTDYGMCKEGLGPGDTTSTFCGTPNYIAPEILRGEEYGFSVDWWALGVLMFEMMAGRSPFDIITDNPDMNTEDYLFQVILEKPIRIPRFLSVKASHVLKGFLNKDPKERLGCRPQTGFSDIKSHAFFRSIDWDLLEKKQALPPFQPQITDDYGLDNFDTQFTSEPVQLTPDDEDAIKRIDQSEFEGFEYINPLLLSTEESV
The experiment is described as follows: Inhibition of PKCz at 30 uM by microfluidic mobility shift assay. In a few lines: as §1

Experiment [17] is described as follows: Inhibition of PKA at 30 uM by microfluidic mobility shift assay. Put shortly:
as §1

Experiment [18] addresses MAP kinase-activated protein kinase 2 (Homo sapiens, UniProt P49137). The experiment is described as follows: Inhibition of MAPKAPK2 at 30 uM by microfluidic mobility shift assay. Put shortly: as §1

Mitogen-activated protein kinase 3 (Homo sapiens), sequence (P27361 whole entry): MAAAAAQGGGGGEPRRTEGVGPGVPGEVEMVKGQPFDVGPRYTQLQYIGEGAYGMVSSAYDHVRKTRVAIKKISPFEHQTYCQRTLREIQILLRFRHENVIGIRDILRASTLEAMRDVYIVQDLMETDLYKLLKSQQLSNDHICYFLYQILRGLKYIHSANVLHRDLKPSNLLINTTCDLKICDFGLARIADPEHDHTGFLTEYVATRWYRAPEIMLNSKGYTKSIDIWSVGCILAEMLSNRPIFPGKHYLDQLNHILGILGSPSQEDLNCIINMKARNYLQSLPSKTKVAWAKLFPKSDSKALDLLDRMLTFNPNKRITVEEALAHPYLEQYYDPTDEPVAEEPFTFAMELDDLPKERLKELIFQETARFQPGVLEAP
Tyrosine-protein kinase Lyn, sequence (P07948 2-512 limits assumed): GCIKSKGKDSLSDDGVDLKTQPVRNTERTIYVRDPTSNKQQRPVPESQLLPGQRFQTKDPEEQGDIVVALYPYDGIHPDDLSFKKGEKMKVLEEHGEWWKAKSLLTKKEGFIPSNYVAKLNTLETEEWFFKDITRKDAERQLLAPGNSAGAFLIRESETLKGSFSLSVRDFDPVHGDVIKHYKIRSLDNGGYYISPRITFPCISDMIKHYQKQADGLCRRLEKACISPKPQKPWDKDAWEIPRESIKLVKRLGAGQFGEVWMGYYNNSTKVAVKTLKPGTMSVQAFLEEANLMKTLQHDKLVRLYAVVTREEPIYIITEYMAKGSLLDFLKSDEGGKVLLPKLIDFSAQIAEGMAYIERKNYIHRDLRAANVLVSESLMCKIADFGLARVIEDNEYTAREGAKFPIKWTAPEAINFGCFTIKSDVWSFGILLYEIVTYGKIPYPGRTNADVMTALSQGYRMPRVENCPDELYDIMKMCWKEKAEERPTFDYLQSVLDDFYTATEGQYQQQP
Mitogen-activated protein kinase 14, sequence (Q16539 whole entry): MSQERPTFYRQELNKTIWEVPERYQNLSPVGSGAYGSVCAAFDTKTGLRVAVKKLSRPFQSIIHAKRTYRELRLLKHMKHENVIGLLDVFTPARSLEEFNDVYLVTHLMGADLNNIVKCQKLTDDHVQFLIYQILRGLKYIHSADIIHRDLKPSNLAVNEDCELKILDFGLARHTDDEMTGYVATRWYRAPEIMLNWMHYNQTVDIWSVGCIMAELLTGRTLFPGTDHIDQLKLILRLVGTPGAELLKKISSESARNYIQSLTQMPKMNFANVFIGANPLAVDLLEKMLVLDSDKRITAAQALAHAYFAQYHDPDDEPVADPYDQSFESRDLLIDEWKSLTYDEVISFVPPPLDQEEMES
Tyrosine-protein kinase Lck, sequence (P06239 2-509 limits assumed): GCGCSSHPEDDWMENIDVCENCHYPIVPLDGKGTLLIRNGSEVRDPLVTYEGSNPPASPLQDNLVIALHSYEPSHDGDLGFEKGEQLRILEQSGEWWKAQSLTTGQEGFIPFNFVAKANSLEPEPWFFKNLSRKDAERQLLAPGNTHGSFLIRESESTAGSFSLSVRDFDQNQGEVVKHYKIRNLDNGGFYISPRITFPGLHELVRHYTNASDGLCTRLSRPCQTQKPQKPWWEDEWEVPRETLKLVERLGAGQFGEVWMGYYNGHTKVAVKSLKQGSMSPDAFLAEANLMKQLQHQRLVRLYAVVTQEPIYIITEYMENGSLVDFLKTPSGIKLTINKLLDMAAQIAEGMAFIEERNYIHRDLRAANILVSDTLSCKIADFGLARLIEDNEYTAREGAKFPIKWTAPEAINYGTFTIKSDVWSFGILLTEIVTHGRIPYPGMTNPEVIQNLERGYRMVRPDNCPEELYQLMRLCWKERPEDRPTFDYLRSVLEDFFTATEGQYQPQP
Ribosomal protein S6 kinase alpha-1 (Homo sapiens), sequence (Q15418 whole entry): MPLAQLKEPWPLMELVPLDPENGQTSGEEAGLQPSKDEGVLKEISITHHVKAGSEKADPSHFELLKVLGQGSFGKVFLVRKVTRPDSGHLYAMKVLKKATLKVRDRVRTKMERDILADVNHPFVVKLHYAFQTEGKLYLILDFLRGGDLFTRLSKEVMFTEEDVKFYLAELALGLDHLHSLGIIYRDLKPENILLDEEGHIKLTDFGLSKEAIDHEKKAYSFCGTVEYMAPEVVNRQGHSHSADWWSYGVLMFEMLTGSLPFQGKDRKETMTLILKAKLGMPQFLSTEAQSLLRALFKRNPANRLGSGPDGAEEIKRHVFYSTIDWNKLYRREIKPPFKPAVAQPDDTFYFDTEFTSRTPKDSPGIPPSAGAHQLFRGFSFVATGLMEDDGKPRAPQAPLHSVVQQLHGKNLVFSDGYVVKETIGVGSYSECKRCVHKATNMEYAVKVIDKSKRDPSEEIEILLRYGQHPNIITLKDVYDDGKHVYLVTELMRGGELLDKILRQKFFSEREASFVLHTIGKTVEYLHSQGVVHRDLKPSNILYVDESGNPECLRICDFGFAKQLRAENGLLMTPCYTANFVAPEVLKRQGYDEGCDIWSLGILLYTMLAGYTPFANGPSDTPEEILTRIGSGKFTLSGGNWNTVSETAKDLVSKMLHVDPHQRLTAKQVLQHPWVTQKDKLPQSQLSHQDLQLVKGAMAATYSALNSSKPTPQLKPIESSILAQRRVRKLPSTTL
Tyrosine-protein kinase Fyn, sequence (P06241 2-537 limits assumed): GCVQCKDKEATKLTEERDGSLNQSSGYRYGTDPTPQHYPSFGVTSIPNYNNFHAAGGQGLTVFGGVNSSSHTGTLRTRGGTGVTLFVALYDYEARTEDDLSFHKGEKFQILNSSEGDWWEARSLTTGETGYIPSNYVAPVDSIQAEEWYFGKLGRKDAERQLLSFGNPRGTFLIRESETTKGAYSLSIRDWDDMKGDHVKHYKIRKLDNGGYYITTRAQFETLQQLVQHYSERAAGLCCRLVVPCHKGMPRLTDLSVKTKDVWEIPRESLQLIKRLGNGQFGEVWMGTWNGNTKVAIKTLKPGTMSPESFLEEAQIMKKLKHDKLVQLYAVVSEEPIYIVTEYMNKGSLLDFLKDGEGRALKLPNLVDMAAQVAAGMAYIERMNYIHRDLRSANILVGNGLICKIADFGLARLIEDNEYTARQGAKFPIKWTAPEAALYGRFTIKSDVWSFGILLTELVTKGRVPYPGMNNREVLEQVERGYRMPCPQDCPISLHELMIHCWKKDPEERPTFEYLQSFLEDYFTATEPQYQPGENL
Glycogen synthase kinase-3 beta (Homo sapiens), sequence (P49841 whole entry, looked up): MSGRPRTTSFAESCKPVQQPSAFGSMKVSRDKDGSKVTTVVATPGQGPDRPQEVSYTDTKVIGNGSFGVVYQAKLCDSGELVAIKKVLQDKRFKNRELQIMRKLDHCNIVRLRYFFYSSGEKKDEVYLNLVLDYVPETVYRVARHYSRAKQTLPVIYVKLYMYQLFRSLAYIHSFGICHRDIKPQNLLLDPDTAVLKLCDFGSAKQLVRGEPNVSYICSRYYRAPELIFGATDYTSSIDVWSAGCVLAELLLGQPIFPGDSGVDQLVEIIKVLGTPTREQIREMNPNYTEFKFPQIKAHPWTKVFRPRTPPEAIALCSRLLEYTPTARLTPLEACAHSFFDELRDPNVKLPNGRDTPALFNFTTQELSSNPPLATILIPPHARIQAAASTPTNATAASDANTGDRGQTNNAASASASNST
RAC-beta serine/threonine-protein kinase (Homo sapiens), sequence (P31751 whole entry): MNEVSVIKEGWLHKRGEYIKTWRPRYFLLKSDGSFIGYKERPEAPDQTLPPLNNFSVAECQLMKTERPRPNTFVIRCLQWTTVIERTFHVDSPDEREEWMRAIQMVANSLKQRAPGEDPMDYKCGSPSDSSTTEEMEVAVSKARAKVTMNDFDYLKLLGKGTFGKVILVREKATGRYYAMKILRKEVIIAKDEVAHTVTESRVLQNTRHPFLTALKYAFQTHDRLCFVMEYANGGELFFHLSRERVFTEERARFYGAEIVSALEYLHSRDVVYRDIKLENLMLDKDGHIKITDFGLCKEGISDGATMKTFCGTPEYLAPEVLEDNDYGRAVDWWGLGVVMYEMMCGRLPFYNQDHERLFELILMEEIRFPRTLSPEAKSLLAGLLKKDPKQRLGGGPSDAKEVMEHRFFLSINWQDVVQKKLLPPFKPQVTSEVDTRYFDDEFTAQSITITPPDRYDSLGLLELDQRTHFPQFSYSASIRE
MAP kinase-activated protein kinase 2, sequence (P49137 whole entry, looked up): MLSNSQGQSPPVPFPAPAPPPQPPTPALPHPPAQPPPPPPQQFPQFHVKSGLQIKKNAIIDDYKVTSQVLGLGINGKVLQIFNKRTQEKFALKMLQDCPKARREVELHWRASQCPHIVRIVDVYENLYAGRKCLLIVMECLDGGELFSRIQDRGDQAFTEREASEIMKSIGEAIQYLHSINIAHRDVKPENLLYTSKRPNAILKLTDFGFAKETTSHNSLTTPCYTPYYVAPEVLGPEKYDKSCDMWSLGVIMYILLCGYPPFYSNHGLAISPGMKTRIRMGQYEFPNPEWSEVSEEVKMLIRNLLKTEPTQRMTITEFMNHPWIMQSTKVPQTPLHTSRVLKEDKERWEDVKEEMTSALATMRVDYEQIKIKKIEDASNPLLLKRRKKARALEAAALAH

Consider `Nc1c2c(=O)[nH]c(-c3ccccc3)cc2nn1-c1ccccn1`, for which the inhibition is -4% in [1]; 0% in [2]; 41% in experiment [3]; 40% in experiment [4]; 15% in experiment [5]; 10% in experiment [6]. Besides, the inhibition in experiment [7] is 37%; in [8], 41%; in experiment [9] it was 7%; in [10] it was 18%; in experiment [11], 5%; in [12], 37%. Besides, the inhibition in experiment [13] was 0%; in experiment [14], 2%; in experiment [15] it was 33%; in [16], -3%; in experiment [17] it was -3%; in experiment [18] it was 6%.
In the case of `Cc1cc2c(c(N)nn2C)c(=O)[nH]1`, the inhibition was 4% in [1]; 8% in experiment [2]; 1% in [3]; -1% in experiment [5]; 11% in experiment [6]; 4% in [7]. Further, the inhibition in [8] is -8%; in experiment [9] it was 6%; in [10], 3%; in experiment [11], 2%; in experiment [12] it was 9%; in experiment [13], 4%. Also, the inhibition in [14] was -2%; in [15], 0%; in experiment [16], 0%; in experiment [17], -3%; in [18], 29%.
For the molecule `Cn1nc2c3c(nc(-c4ccccc4)cc31)NCC(=O)N2`, the inhibition in experiment [1] worked out at 0%; in experiment [2], 2%; in experiment [3], 14%; in experiment [4], 6%; in experiment [5], 6%; in experiment [6] it was 10%. The inhibition in experiment [7] turned out to be 20%; in [8], 12%; in [9], 6%; in [10], 5%; in [11] it was 0%; in [12], 22%. The inhibition in experiment [13] was determined as 1%; in experiment [14] it was 5%; in experiment [15] it was 4%; in experiment [16], 5%; in experiment [17], 0%; in experiment [18], 8%.
In the case of `COc1ccc(-c2cc3c(c(N)nn3C)c(=O)[nH]2)cc1`, the inhibition worked out at 9% in [1]; 16% in experiment [2]; 81% in [3]; 49% in experiment [4]; 46% in experiment [5]; 9% in experiment [6]. For the same molecule, the inhibition amounted to 33% in experiment [7]; 56% in [8]; 5% in experiment [9]; 16% in [10]; 18% in experiment [11]; 62% in experiment [12]. For the same molecule, the inhibition was -8% in [13]; 28% in [14]; 53% in experiment [15]; -3% in experiment [16]; 8% in experiment [17]; 51% in experiment [18].
Take `COCCNc1nc(-c2ccccc2)cc2c1c(N)nn2C`: the inhibition in [1] worked out at 0%; in [2], 0%; in experiment [3], 3%; in [4], 4%; in [5], 9%; in [6] it was 8%. Further, the inhibition in experiment [7] was 10%; in [8], 0%; in [9] it was 2%; in [10] it was 8%; in experiment [11], -3%; in experiment [12], 3%. In addition, the inhibition was -1% in experiment [13]; 3% in experiment [14]; -7% in experiment [15]; 20% in experiment [16]; -3% in experiment [17]; 2% in [18].
For the molecule `Nc1n[nH]c2cc(-c3ccccn3)[nH]c(=O)c12`, the inhibition in experiment [1] worked out at 35%; in [2], 12%; in experiment [3], 60%; in experiment [4], 49%; in experiment [5] it was 56%; in experiment [6], 2%. Further, the inhibition in experiment [7] worked out at 38%; in [8], 54%; in experiment [9], 17%; in [10], 47%; in [11], 24%; in experiment [12], 63%. The inhibition in [13] is 8%; in experiment [14], 11%; in experiment [15], 40%; in experiment [16], 3%; in [17] it was 42%; in experiment [18] it was 41%.
For `CN1CCN(c2ccc(-c3cc4c(c(N)nn4C)c(=O)[nH]3)cc2)CC1`, the inhibition in experiment [1] worked out at 29%; in experiment [2], 4%; in experiment [3] it was 45%; in experiment [4] it was 54%; in experiment [5], 65%; in [6], 8%. Further, the inhibition is 52% in [7]; 65% in [8]; 3% in experiment [9]; 53% in experiment [10]; 14% in experiment [11]; 80% in experiment [12]. The inhibition in [13] was -1%; in experiment [14], 13%; in experiment [15], 80%; in experiment [16], 7%; in experiment [17] it was 81%; in experiment [18], 45%.
`Cc1cc2c(c(NC(=O)Nc3ccccc3)nn2C)c(=O)[nH]1`: the inhibition in experiment [1] amounted to 0%; in [2], 7%; in [3] it was 2%; in [4], 16%; in experiment [5], 12%; in experiment [6], 4%. Also, the inhibition was 10% in experiment [7]; 7% in experiment [8]; 7% in experiment [9]; 2% in experiment [10]; 17% in experiment [12]; 11% in experiment [13]. The inhibition in experiment [14] was 4%; in experiment [15] it was 15%; in experiment [16], 19%; in [17] it was -6%; in [18], 0%.
For `Cc1nc(N)c2c(=O)[nH]c(C)cc2n1`, the inhibition was 0% in experiment [1]; 3% in experiment [2]; 52% in experiment [3]; 7% in [4]; 5% in experiment [5]; -2% in [6]. In addition, the inhibition in experiment [7] was determined as 3%; in experiment [8], 8%; in experiment [9] it was 2%; in experiment [10] it was 5%; in experiment [12], 9%; in experiment [13], 2%. Besides, the inhibition in [14] worked out at 4%; in [15], 18%; in [16], 3%; in [17], 2%; in [18], 18%.
